According to ChEMBL document CHEMBL1641514, “Drug metabolism-based design, synthesis, and bioactivities of 1-(2,6-dimethylphenoxy)-2-(3,4-dimethoxyphenylethylamino)propane hydrochloride (DDPH) analogs as α₁-adrenoceptors antagonists” (Bioorg Med Chem, 2011):

What was measured:
Rattus norvegicus [1] = test: Antihypertensive activity in Sprague-Dawley rat assessed as change in diastolic arterial pressure at 5 mg/kg, iv
Rattus norvegicus [2] = test: Antihypertensive activity in Sprague-Dawley rat assessed as change in heart rate at 5 mg/kg, iv
[3] = biological target: T1, Adrenergic receptor alpha-1 (Rattus norvegicus, UniProt P15823+P23944+P43140); test: Antagonist activity at alpha1 adrenergic receptor in Sprague-Dawley rat anococcygeus smooth muscle assessed as inhibition of phenylepinephrine-induced muscle contraction treated 20 mins before phenylepinephrine challenge; assay type: functional
T1 sequence (P15823 whole entry): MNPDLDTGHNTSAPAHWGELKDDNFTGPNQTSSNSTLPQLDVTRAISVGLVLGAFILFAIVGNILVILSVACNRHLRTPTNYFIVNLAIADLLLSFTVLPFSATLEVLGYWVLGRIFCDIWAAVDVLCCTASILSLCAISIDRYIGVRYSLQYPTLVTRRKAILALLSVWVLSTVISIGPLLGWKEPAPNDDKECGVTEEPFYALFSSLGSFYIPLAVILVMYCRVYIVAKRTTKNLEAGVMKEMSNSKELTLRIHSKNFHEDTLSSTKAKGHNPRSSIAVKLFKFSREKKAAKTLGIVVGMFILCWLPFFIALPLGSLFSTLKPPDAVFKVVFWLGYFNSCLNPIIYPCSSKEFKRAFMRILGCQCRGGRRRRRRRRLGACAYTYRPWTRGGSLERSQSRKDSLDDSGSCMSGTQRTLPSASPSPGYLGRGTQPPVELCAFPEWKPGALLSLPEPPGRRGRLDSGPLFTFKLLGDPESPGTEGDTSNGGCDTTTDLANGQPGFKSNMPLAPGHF
T1 sequence (P23944 whole entry): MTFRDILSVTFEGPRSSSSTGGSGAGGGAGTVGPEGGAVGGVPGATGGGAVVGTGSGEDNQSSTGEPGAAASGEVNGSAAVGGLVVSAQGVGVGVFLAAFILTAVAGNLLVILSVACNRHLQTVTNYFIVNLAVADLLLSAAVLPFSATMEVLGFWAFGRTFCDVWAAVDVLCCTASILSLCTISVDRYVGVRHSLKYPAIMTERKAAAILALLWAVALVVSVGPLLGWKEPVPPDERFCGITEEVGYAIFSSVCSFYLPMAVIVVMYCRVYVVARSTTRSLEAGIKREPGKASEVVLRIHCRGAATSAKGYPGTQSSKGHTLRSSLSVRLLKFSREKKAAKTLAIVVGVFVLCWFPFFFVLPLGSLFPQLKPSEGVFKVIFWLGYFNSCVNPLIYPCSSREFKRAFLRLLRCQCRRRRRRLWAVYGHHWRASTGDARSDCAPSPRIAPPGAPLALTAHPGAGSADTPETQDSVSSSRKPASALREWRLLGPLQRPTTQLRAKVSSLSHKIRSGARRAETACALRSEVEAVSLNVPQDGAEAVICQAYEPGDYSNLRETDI
T1 sequence (P43140 whole entry): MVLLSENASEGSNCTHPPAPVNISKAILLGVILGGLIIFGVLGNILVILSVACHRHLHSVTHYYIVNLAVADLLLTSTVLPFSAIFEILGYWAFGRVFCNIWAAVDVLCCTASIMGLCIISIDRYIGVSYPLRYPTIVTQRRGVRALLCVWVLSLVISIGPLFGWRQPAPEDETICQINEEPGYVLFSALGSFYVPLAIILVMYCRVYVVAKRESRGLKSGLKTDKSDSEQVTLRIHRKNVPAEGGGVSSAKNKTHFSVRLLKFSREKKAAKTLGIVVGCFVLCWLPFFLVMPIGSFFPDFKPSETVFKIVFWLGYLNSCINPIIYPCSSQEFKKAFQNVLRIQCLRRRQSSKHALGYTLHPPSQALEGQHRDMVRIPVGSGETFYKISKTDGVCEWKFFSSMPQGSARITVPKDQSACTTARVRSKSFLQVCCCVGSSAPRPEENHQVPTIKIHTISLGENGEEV
In short: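 Male Sprague–Dawley rats (300–350 g) killed by cervical dislocation. Anococcygeus muscle mounted in a 20 mL bath of Krebs solution (pH 7.4), 37 °C, gassed with 5% CO₂/95% O₂. Resting tension 1.0 g. Equilibrated 1 h with Krebs renewal every 20 min. Cocaine, hydrocortisone and propranolol then added. pA₂ read out.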

Rattus norvegicus [4] = test: Antihypertensive activity in Sprague-Dawley rat assessed as change in mean arterial pressure at 5 mg/kg, iv
Rattus norvegicus [5] = test: Antihypertensive activity in Sprague-Dawley rat assessed as change in systolic arterial pressure at 5 mg/kg, iv
Rattus norvegicus [6] = test: Antihypertensive activity in Sprague-Dawley rat assessed as time duration of hypotensive response at 5 mg/kg, iv

| Compound | Activity (Rattus norvegicus [1]) [%] | Activity (Rattus norvegicus [2]) [%] | pA2 [3] | Activity (Rattus norvegicus [4]) [%] | Activity (Rattus norvegicus [5]) [%] | Time (Rattus norvegicus [6]) [min] |
| --- | --- | --- | --- | --- | --- | --- |
| COc1ccc(CCNC(C)COc2c(C)cc(C#N)cc2C)cc1O.Cl (configuration not stated) | -14.2 | -6.4 | 5.61 | -11 | -8.2 | 4 |
| COc1cc(CCNC(C)COc2c(C)cc(Cl)cc2C)ccc1O.Cl (configuration not stated) | -25.1 | -6.6 | 8.6 | -20.2 | -12.1 | 61 |
| COc1ccc(CCNC(C)COc2c(C)cc(Cl)cc2C)cc1OC.Cl (configuration not stated) | -18.5 | -8.78 | 8.18 | -15.9 | -13.3 | 34 |
| COc1ccc(CCNC(C)COc2c(C)cc(Br)cc2C)cc1OC.Cl (configuration not stated) | -7.8 | -8.3 | 6.93 | -8.5 | -9.2 | 12 |
| COc1cc(CCNC(C)COc2c(C)cc(Br)cc2C)ccc1O.Cl (configuration not stated) | -19.1 | -1.7 | 9.94 | -15.5 | -7.6 | 23 |
| COc1ccc(CCNC(C)COc2c(C)cc(Br)cc2C)cc1O.Cl (configuration not stated) | -12.8 | -2.3 | 7.02 | -7.5 | -3.5 | 4 |
| COc1ccc(CCNC(C)COc2c(C)ccc(C)c2C)cc1OC.Cl (configuration not stated) | -34.2 | -16.6 | 7.71 | -27.1 | -17.4 | 57 |
| COc1cc(CCNC(C)COc2c(C)ccc(C)c2C)ccc1O.Cl (configuration not stated) | -20.5 | -0.96 | 8.02 | -14.6 | -7.9 | 80 |
| COc1cc(CCNC(C)COc2c(C)cc(C)cc2C)ccc1O.Cl (configuration not stated) | -48.99 | -23.52 | 8.86 | -45.92 | -36.45 | 205 |
| COc1ccc(CCNC(C)COc2c(C)cc(C)cc2C)cc1OC.Cl (configuration not stated) | -28.23 | -16.3 | 7.25 | -27.86 | -19.03 | 33 |
| COc1cc(CCNC(C)COc2c(C)cc(C#N)cc2C)ccc1O.Cl (configuration not stated) | -29.61 | -2.33 | 6.65 | -24.9 | -17.3 | 6 |
| COc1ccc(CCNC(C)COc2c(C)cccc2C)cc1OC.Cl (configuration not stated) | -26 | -16.04 | 8.07 | -30.4 | -19.79 | 120 |
